One compound from PMC3180826 (ACS chemical neuroscience, 2010) can be followed below.

SMILES strings stand for the structures. Positions count from the first letter of the chain named.

Assay [1] concerns the target T1, M5 (Homo sapiens, UniProt P08912).
T1 sequence (P08912 1-532): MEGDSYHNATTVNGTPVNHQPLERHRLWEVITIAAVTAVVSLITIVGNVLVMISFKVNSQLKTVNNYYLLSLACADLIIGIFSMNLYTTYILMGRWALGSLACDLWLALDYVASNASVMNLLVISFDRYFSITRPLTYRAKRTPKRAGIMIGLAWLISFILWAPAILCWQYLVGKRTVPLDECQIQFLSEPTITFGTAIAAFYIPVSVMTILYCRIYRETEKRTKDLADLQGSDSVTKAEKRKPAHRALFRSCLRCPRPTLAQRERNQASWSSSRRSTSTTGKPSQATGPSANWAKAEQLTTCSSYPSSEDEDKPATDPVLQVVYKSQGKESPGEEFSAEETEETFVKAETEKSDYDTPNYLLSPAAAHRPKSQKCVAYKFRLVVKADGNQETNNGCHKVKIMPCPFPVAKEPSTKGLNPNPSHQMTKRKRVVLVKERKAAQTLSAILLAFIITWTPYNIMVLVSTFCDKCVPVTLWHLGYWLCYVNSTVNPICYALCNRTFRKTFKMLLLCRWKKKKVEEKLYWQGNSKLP
Put plainly: [3H]-NMS competition binding, M5 CHO membranes. As to conditions: concentrations well above those required to fully activate M1.

Assay [2] has as its target T2, rM1 EE397/401DD (Rattus norvegicus, UniProt P08482, E397D/E401D).
T2 sequence (P08482 1-460 E397D/E401D): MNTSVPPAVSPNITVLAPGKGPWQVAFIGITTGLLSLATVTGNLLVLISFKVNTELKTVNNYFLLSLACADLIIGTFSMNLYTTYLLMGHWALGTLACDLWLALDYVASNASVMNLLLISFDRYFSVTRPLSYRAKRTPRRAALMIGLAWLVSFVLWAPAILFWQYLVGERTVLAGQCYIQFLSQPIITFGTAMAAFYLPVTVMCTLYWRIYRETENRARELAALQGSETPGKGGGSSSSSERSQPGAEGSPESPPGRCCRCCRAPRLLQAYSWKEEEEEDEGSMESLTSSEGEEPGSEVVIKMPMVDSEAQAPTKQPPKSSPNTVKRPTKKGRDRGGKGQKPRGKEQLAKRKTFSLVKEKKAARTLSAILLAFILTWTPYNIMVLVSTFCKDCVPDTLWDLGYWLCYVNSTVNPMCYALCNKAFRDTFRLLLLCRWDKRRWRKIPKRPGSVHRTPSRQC
Briefly: Calcium mobilization, rM1 EE397/401DD double mutant CHO-K1 cells. As to conditions: compared with wt rM1 and triple mutant. It is filed as cell-based. For orientation: Calcium assays in cells follow changes in intracellular calcium, usually with a dye or a luminescent sensor.

Assay [3] concerns the target T3, M4 (Rattus norvegicus, UniProt P08485).
T3 sequence (P08485 1-478): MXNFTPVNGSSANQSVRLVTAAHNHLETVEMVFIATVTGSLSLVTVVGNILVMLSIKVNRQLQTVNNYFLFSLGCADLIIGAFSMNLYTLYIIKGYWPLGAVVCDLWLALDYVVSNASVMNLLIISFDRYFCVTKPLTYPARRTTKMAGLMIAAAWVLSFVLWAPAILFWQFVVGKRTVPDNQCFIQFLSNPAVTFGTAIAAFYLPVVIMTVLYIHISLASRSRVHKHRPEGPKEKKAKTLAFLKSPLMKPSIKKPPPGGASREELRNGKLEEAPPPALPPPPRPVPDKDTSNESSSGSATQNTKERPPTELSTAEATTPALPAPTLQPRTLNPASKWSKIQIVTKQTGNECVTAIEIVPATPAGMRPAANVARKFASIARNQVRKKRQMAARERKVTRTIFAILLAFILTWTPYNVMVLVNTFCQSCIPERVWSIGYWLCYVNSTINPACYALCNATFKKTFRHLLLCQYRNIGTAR
Briefly: [3H]-NMS competition binding, M4 CHO membranes. Conditions: concentrations well above those required to fully activate M1.

Assay [4] addresses T4, hM2 (Homo sapiens, UniProt P08172).
T4 sequence (P08172 1-466): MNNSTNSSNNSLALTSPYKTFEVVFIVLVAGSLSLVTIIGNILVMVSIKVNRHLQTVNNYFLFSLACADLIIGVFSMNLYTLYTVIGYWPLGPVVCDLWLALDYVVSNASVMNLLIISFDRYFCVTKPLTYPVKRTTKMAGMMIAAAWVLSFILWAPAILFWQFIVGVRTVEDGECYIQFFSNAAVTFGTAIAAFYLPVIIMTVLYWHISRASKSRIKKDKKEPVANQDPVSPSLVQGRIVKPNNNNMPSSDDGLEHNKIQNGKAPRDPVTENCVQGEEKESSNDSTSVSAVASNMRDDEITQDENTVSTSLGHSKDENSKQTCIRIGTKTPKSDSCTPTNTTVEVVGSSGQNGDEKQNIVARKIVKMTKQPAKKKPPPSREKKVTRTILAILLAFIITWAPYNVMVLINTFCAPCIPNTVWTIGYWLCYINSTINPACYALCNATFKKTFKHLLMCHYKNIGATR
Put plainly: Calcium mobilization assay, agonist mode, M2. It is filed as cell-based. As to conditions: up to 30 μM. The essentials: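 CHO-K1 cells stably expressing hM2/Gqi5 or rM4/Gqi5 (6 × 10^4 cells/well), or hM3 or hM5 (5 × 10^4 cells/well), were cultured overnight at 37 °C in 5% CO2. Cells were loaded with 2 μM Fluo-4 AM for 1 h at 37 °C in HBSS with 20 mM HEPES and 2.5 mM probenecid, pH 7.4. Eight-point test compound concentration series were added at 19 s of a 130 s read. Calcium flux was read as fluorescence fold over basal.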

The target in assay [5] is T5, rM1 E397D (Rattus norvegicus, UniProt P08482, E397D).
T5 sequence (P08482 1-460 E397D): T2 sequence (P08482 1-460 E397D/E401D) with D401E
Briefly: Calcium mobilization, rM1 E397D mutant CHO-K1 cells. It is filed as cell-based. Conditions: compared with wt rM1. In a few lines: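 CHO-K1 cells were transiently transfected overnight at 37 °C with 10 μg of mutant rat M1 cDNA in pcDNA3.1+ using Fugene 6, then plated for the calcium assay. They were loaded with 2 μM Fluo-4 AM for 1 h at 37 °C in HEPES/probenecid-buffered HBSS, pH 7.4. Test compound dose–response series were added at 19 s. Calcium mobilization was measured as fluorescence increase over basal.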

For `CCOC(=O)N1CCC(NCCNC(=O)c2ccccc2)CC1` [VU0184670, ethyl 4-(2-benzamidoethylamino)piperidine-1-carboxylate], the “reduction of [3H]-NMS binding to M5” value in assay [1] is reported as “did not reduce”. In addition, in assay [2], the “functional potency and efficacy at EE397/401DD double mutant” value was “decrease the potency and efficacy further toward the levels observed with the triple mutant”. The “reduction of [3H]-NMS binding to M4” value in assay [3] was “did not reduce”. In addition, the “agonist activity at M2” value in assay [4] was “no activity”. In assay [5], the “functional potency at E397D mutant” value is “Not much potency appeared to be lost”.
